These results are taken from ChEMBL document CHEMBL4513216, “Probing the Open Global Health Chemical Diversity Library for Multistage-Active Starting Points for Next-Generation Antimalarials” (ACS Infect Dis, 2020).

This data set can be described thus: Toxicity liver stage against HepG2, at 10uM. The conditions noted are these: human, HepG2-A16-CD81EGFP cells; read-out: INHIBITION
Also noted: test concentration 10 uM, cell line HepG2-A16-CD81EGFP. Format: cell-based. A digest of the protocol:
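Uninfected HepG2-A16-CD81EGFP cells, 3 × 10^3 per well, 1536-well, plated on prespotted compound at 10 μM final, parasite-free screening media added to match infected plates; puromycin 10 μM positive, DMSO 0.5% negative; run in parallel with 48 h PbLuc assay at 37 °C, 5% CO2; viability by CellTiter-Glo luminescence, normalized to controls.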
For the compound `CSc1nnc(N(CCC#N)CCC#N)s1`, the cytotoxicity at 10 µM worked out at 8.95%.

Turning to `COc1ccc(CN2CC[C@H](c3nnc(-c4ccco4)o3)C2)cc1`, the cytotoxicity at 10 µM was 0.0623%.

With `COC(=O)c1ccc(C(=O)N2CCC(c3nnc(C)s3)CC2)cc1`, the cytotoxicity at 10 µM was 4.95%.

As for `Cn1cc(C(=O)Nc2ccc3c(c2)N(C(=O)c2ccco2)CC3)nn1`, the cytotoxicity at 10 µM stood at 0.529%.

Regarding `O=C(C1CCCCC1)N1CCO[C@@H]2CNC[C@@H]21`, the cytotoxicity at 10 µM was determined as 8.82%.

Take `O=C(c1cc(-c2ccn(CC3CC3)n2)n2ccccc12)N1CCCO1`: the cytotoxicity at 10 µM was 5.07%.

For the compound `CNC(=O)c1cnc2n1CCN(C(=O)Cc1ccccn1)C2`, the cytotoxicity at 10 µM is 6.68%.

In the case of `O=C(NCCc1ccncc1)[C@H]1C[C@@H]2CCN(c3nncs3)C[C@H]2O1`, the cytotoxicity at 10 µM is 4.36%.

As for `O=C(c1ccccc1-n1cnnn1)N1CCC2(CC1)OCCO2`, the cytotoxicity at 10 µM amounted to 1.5%.

Take `Cn1c(=O)[nH]c(=O)n2c(CC(=O)Nc3ccc(Cl)c(Cl)c3)cnc12`: the cytotoxicity at 10 µM stood at 3.82%.

For the compound `CCC(CC)C(=O)NCc1cnn(CC)c1`, the cytotoxicity at 10 µM turned out to be 7.19%.

Take `Cn1cc(-c2cc(C(F)(F)F)nn2CCC#N)cn1`: the cytotoxicity at 10 µM came out at 6.5%.

For `CCS(=O)(=O)N1CCCCC1c1nc(C)no1` (stereo unspecified), the cytotoxicity at 10 µM is 7.03%.

Turning to `CCn1cc(NC(=O)C2CCC(=O)N2Cc2ccco2)cn1` (stereo unspecified), the cytotoxicity at 10 µM is -0.607%.

With `CC(C(=O)NCCCn1ccnc1)n1cc(Br)cn1` (stereo unspecified), the cytotoxicity at 10 µM was -13.8%.

For the compound `COc1cccc(O[C@H]2CCN(c3nc(C)cc(C)n3)CC[C@@H]2O)c1`, the cytotoxicity at 10 µM is 2.58%.

Consider `Cc1ccc(S(=O)(=O)N2CC[C@@H]3C[C@H](NC(=O)c4ccncc4)[C@@H]32)cc1`, for which the cytotoxicity at 10 µM was found to be 0.385%.

Take `CCCn1nc(C)c(-c2cncn2CC2(N(C)C)CCC(C)CC2)c1C` (stereo unspecified): the cytotoxicity at 10 µM is 9.35%.

As to `Cc1nc(N)ncc1C(=O)N1CCCC1(C)C(=O)N(C)C` (stereo unspecified), the cytotoxicity at 10 µM is 10.2%.

For the compound `CC(=O)Nc1nc(SCc2ccc3c(c2)OCO3)ns1`, the cytotoxicity at 10 µM is -8.98%.

With `Cc1ncncc1C(=O)N1CCOC(C(=O)NC2CCCC2)C1` (stereo unspecified), the cytotoxicity at 10 µM is -4.23%.

Turning to `Cc1cc(C)nc(C2CCCN2C(=O)c2coc(C)n2)n1` (stereo unspecified), the cytotoxicity at 10 µM was determined as 6.93%.

For the compound `Nc1nccc(C2CCN(CC3CC3)C2)n1` (stereo unspecified), the cytotoxicity at 10 µM was 8.54%.

With `Cc1ncccc1Oc1nccnc1C1CCCN(C(C)C)C1` (stereo unspecified), the cytotoxicity at 10 µM is -10.1%.

For `O=C1Nc2ccccc2CNC12CCN(CC1CC1)CC2`, the cytotoxicity at 10 µM came out at 6.03%.

For the compound `COc1ccc(-n2cnc(Cl)c2CO)cc1`, the cytotoxicity at 10 µM was 2.49%.

With `Cc1nnc(CSc2ccccn2)o1`, the cytotoxicity at 10 µM turned out to be 14.3%.

Turning to `COCCC(=O)N1CCC(NC(=O)c2cscc2C)CC1`, the cytotoxicity at 10 µM is -14.2%.

In the case of `O=C(CS(=O)(=O)Cc1cccc(Br)c1)Nc1cn[nH]c1`, the cytotoxicity at 10 µM is 0.575%.

Consider `NC(=O)C1CCCN1C(=O)c1cc(C2CC2)nc2ccc(F)cc12` (stereo unspecified), for which the cytotoxicity at 10 µM is 1.75%.

As to `CN(C)c1cc2c(nn1)CCN(C(=O)C1COc3ccccc3C1)C2` (stereo unspecified), the cytotoxicity at 10 µM was 14.3%.

For the compound `Cc1noc(C)c1CCC(=O)N1CCCC(n2ccnc2C)C1` (stereo unspecified), the cytotoxicity at 10 µM stood at 10.9%.

With `CCOCCC1(CNC(=O)c2ccncc2Cl)CCC1`, the cytotoxicity at 10 µM came out at 5.38%.

Take `CC1CCCCN1Cc1nc(Cc2ccccc2)no1` (stereo unspecified): the cytotoxicity at 10 µM stood at 4.61%.

As for `Cc1oc(-c2ccsc2)nc1CC(=O)NCC(C)(C)CN(C)C`, the cytotoxicity at 10 µM was -5.81%.

On to `Cc1ccc(C)c(CC(=O)NC2(C#N)CCOCC2)c1`, for which the cytotoxicity at 10 µM is 6.31%.

Regarding `CCN(C1CCN(c2cccc(F)c2C(C)=O)CC1)S(C)(=O)=O`, the cytotoxicity at 10 µM turned out to be 5.17%.

For `COCc1csc(NC(=O)NCc2ccsc2)n1`, the cytotoxicity at 10 µM was 4.53%.

Consider `CC(C)C1CCCN1C(=O)c1ccc(-n2ncc(C#N)c2N)cc1` (stereo unspecified), for which the cytotoxicity at 10 µM is -1.89%.

In the case of `CCSc1ccc(C(=O)N2CCCCC2C(=O)N2CCCC2)cn1` (stereo unspecified), the cytotoxicity at 10 µM worked out at 10.5%.

As to `COCCC(=O)N1CCCC1c1cccc(C)c1C` (stereo unspecified), the cytotoxicity at 10 µM is 5.79%.

`C=C(C)CN1C(=O)CC(Cc2ccc(F)cc2)C1=O` (stereo unspecified): the cytotoxicity at 10 µM came to 1.62%.

Take `CCN(C(=O)CN1CCCC1c1cccs1)c1ccccc1C` (stereo unspecified): the cytotoxicity at 10 µM stood at 3.7%.

Consider `CCCc1cc(C(=O)Nc2nc(SC)ns2)[nH]n1`, for which the cytotoxicity at 10 µM is -19.3%.

As for `CN(C)C(=O)CNC(CC(F)(F)F)c1ccc(Cl)cc1` (stereo unspecified), the cytotoxicity at 10 µM is -3.53%.

In the case of `CC(C)C(=O)N1CCC(NCc2c(C(C)C)nn(C)c2N(C)C)CC1`, the cytotoxicity at 10 µM is 5.21%.

`CC(NC(=O)Cn1cccn1)c1cccnc1` (stereo unspecified): the cytotoxicity at 10 µM is 15.9%.

For `Cc1nc(C)n(C2CCCN(C(=O)CCc3ccncc3)C2)n1` (stereo unspecified), the cytotoxicity at 10 µM is -5.23%.

`CCN1CC[C@@H]2OC[C@H](C(=O)NCc3cccs3)C[C@@H]2C1`: the cytotoxicity at 10 µM is -106%.

Take `Cn1ccc(C(=O)NC2CCC23CCN(C(=O)N2CCCC2)CC3)c1` (stereo unspecified): the cytotoxicity at 10 µM was 2.01%.

On to `Cc1cc2nc(C3CCCCC3)c(-c3ccnc(NCCO)n3)cn2n1`, for which the cytotoxicity at 10 µM was -0.0295%.

For the compound `Cc1cc(C(=O)N2CCC3(CC2)c2nc[nH]c2CCN3CC(C)C)no1`, the cytotoxicity at 10 µM is 11.1%.

For the compound `COCc1nnc(C(=O)N(C)Cc2cnc3ccccn23)o1`, the cytotoxicity at 10 µM was found to be 1.69%.

With `CCn1cncc1C1CC(=O)Nc2c1c(C)nn2C` (stereo unspecified), the cytotoxicity at 10 µM is -0.557%.

Regarding `Cc1nn(C)c(C)c1C(C)NC(=O)c1cc(CN2CCC(O)CC2)on1` (stereo unspecified), the cytotoxicity at 10 µM is 0.894%.

Turning to `Cc1cccc2c1nc(CCO)n2-c1ccc(C(=O)N2CCCC2)o1`, the cytotoxicity at 10 µM worked out at 7.39%.

For the compound `CCNc1ncc(C(=O)NCCNc2ccncc2C)cn1`, the cytotoxicity at 10 µM was -6.83%.

Turning to `CN1CCCN(C[C@@H]2CN(c3nc(C(N)=O)cs3)C[C@@H]2CO)CC1`, the cytotoxicity at 10 µM stood at 2.67%.

Regarding `CCn1cnnc1Cc1nc2c([nH]1)CC(c1ccc(Cl)cc1)CNC2=O` (stereo unspecified), the cytotoxicity at 10 µM was -48.9%.

Turning to `CN(C)CC1(O)CCN(Cc2cnc3c(-c4ccccc4)cnn3c2)C1` (stereo unspecified), the cytotoxicity at 10 µM is -6.16%.

Turning to `CN(C)CCCn1ccnc1C1CCN(c2cccc(C(=O)O)n2)CC1`, the cytotoxicity at 10 µM was 6.87%.

As to `CCCc1cc(C(=O)N[C@H](C)[C@@H](O)c2ccc(O)cc2)n(C)n1`, the cytotoxicity at 10 µM amounted to 1.48%.

As for `Cc1nsc(NC(=O)N2CCN(Cc3ccccc3F)C(=O)C2)n1`, the cytotoxicity at 10 µM is -4.25%.

Turning to `N#Cc1ccccc1CN1CCC(c2nccn2CC2CCC2)CC1`, the cytotoxicity at 10 µM is -10.1%.

Consider `COCCn1cnnc1C(C)NC(=O)c1[nH]c2c(C)cc(C)cc2c1C` (stereo unspecified), for which the cytotoxicity at 10 µM was -9.11%.

For the compound `CNc1ncccc1C(=O)N1CCCC2(CCN(C)CC2)CC1`, the cytotoxicity at 10 µM is -9.17%.

For the compound `Cc1cccc2c1nc(CCO)n2-c1ccc(NS(C)(=O)=O)nc1`, the cytotoxicity at 10 µM amounted to 2.34%.

For the compound `CCNC(=O)N1CCC(Nc2nccc(NCC)n2)CC1`, the cytotoxicity at 10 µM was -3.6%.

As to `O=C(NCc1cccnc1-n1cncn1)C1CC2(CCNCC2)CN1` (stereo unspecified), the cytotoxicity at 10 µM turned out to be 2.08%.

For `COCCc1noc(CNC2CCCC(C)(C)C2)n1` (stereo unspecified), the cytotoxicity at 10 µM was -0.475%.

With `CCN(CC)c1ccc(-c2nc(-c3cccc(OC)c3OC)no2)cn1`, the cytotoxicity at 10 µM came to 20%.

With `CCCc1nc(C)cc(N2CCC3(CCC(=O)N(CCOC)C3)CC2)n1`, the cytotoxicity at 10 µM was 9.51%.

In the case of `O=C1CCC(=O)N1c1nn(Cc2ccccc2Cl)cc1Cl`, the cytotoxicity at 10 µM was -6.69%.

`COCCCNC(=O)CN(C)C(=O)c1ccccc1O`: the cytotoxicity at 10 µM is -7.04%.

As for `Cc1ccc2oc(C(=O)N3CCCC(n4ccnc4C)C3)cc2n1` (stereo unspecified), the cytotoxicity at 10 µM is -3.37%.

As for `CCc1nc(CN(C)C2CCN(CCNS(=O)(=O)CC)C2)no1` (stereo unspecified), the cytotoxicity at 10 µM was -2.14%.

In the case of `c1ccc(-c2nc(CN3CCCC(Cn4cncn4)C3)co2)cc1` (stereo unspecified), the cytotoxicity at 10 µM came to 3.18%.

For `Cc1nc(C)n(C2CCCN(C(=O)c3cc4ccccc4n3C)C2)n1` (stereo unspecified), the cytotoxicity at 10 µM was -4.5%.

As for `CN(C)C(=O)CO[C@@H]1CC[C@H]2[C@H]1OCCN2c1ncccn1`, the cytotoxicity at 10 µM is -6.96%.

For `Cc1nc(CN2C(=O)C[C@H]3[C@H]2CCN3C2CCOCC2)cs1`, the cytotoxicity at 10 µM was -7.87%.

Turning to `Cc1nc2c(cc1C(=O)O)CCN(Cc1ccsc1)CC2`, the cytotoxicity at 10 µM amounted to 9.62%.

With `c1nc2c(c(-c3ccsc3)n1)CCN(Cc1ccoc1)CC2`, the cytotoxicity at 10 µM is -11.4%.

`CC1=N[C@@]2(CC[C@@H]3CN(Cc4ccccc4F)C[C@@H]32)C(=O)N1CC1CC1`: the cytotoxicity at 10 µM was 1.47%.

With `CC(C)N1[C@H](Cn2cncn2)C[C@@H]2CN(c3ncccn3)CC[C@@H]21`, the cytotoxicity at 10 µM came to 3.17%.

As for `CC(C)n1nc(CN(C)C)c2c1CN(CC1CC1)CC2`, the cytotoxicity at 10 µM is -3.15%.

As for `O=C(NC1CCC1)[C@H]1CCS(=O)(=O)[C@@H]2CN(CCc3ccccc3)C[C@H]12`, the cytotoxicity at 10 µM is -3.06%.

`CN(C)C(=O)N1CCC2(CC1)CCN(Cc1ccccn1)C2=O`: the cytotoxicity at 10 µM came out at 2.05%.

As to `CC(=O)N1CCOCC2(CCN(Cc3ccc(C)s3)CC2)C1`, the cytotoxicity at 10 µM was -5.39%.

Consider `CN(C)CCN1CCCC12CCN(C(=O)c1cccn1C)CC2`, for which the cytotoxicity at 10 µM was -2.03%.

Regarding `Cc1nc(N2CCCC2)nc2c1CCN(C(=O)CN(C)C)CC2`, the cytotoxicity at 10 µM is -5.73%.

For the compound `CC(C)N(C)Cc1nnc2n1CCN(CC1CC1)CC2`, the cytotoxicity at 10 µM turned out to be 0.319%.

Regarding `CN(C)C(=O)N[C@@H]1CN(C2CCOCC2)[C@@H]2CCCO[C@@H]21`, the cytotoxicity at 10 µM is -4.08%.

Turning to `COCCN1C[C@@H](C)[C@@]2(COCCN(C(=O)c3cccs3)C2)C1`, the cytotoxicity at 10 µM came out at 9.7%.

`c1csc(CN2CCc3nnc(COc4cncnc4)n3CC2)c1`: the cytotoxicity at 10 µM amounted to 2.49%.

For the compound `O=C(N[C@@H]1CN(c2ncccn2)C[C@@H]2CCCO[C@@H]21)c1cnccn1`, the cytotoxicity at 10 µM amounted to 0.199%.

As to `CN(C)c1nc2cn(C3CC(C)(C)NC(C)(C)C3)c(=O)c-2c[nH]1`, the cytotoxicity at 10 µM was determined as 6.39%.
